Active and inactive are the calls of the source. The calls are words filed in the database; no cut-off is given here.
Tested on: Mycobacterium tuberculosis
Assay: Antimycobacterial activity against drug-resistant Mycobacterium tuberculosis H37Rv at 2mg/mL by BACTEC assay
Format: functional, organism-based
Summary of the method: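 Radiometric BACTEC 12B (7H12) vials with a growing inoculum of 2.5-5.0 × 10⁵ CFU/vial, two-fold compound dilutions, 37 °C. Growth index read daily in a BACTEC 460 until 1:100 inoculum controls reached GI 30. Percent inhibition = (GI test/GI control) × 100.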

For `CO[C@H]1/C=C/O[C@@]2(C)Oc3c(C)c(O)c4c(O)c(c(/C=N/N5CCN(C)CC5)c(O)c4c3C2=O)NC(=O)/C(C)=C\C=C\[C@H](C)[C@H](O)[C@@H](C)[C@@H](O)[C@@H](C)[C@H](OC(C)=O)[C@@H]1C` [RIFAMPIN], the Activity was “inactive”.
